The source made the active and inactive calls. The calls are words filed in the database; no cut-off is given here.
Tests used:
[1] = system: Plasmodium falciparum; assay: Antiplasmodial activity against Plasmodium falciparum 3D7 infected in erythrocytes assessed as reduction in [3H]hypoxanthine incorporation preincubated for 48 hrs followed by [3H]hypoxanthine addition and measured after 18 hrs by topcount scintillation counting analysis; type: functional, organism-based
In short: (§1)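 Modified Desjardins test. Infected erythrocytes at 1.5% final hematocrit and 0.6% parasitemia, in HEPES-buffered RPMI 1640 with 10% AB human serum and a range of compound concentrations, for 48 h. Then [³H]hypoxanthine (0.5 μCi/well) added for 18 h. Freeze-thaw lysis, filter harvest, scintillation counting, uninfected-erythrocyte background subtracted. IC50 from sigmoidal variable-slope regression. Mean of ≥3 independent experiments in duplicate.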

[2] = Toxicity in human K562 cells assessed as effect on cell growth measured after 24 hrs by [3H]thymidine incorporation based assay
In short: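 K562 cells seeded at 8000 per well in RPMI 1640 with 10% FCS. Incubated 24 h at 37 °C, 5% CO₂ with a range of compound concentrations. Then 0.5 μCi [³H]thymidine added for 6 h. Freeze-thaw, harvest of macromolecules and scintillation counting, with medium-only background subtracted.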

[3] = system: Plasmodium berghei; assay: Antiplasmodial activity against Plasmodium berghei ANKA infected in ip dosed Swiss NMRI mouse assessed as reduction in parasitemia administered once daily for 4 days measured 24 hrs post-last dose by Giemsa-staining based assay; type: functional
In short: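 Female Swiss NMRI mice infected on day 0 by IV injection of 10⁷ P. berghei ANKA-infected erythrocytes. Dosed ip once daily for 4 days from day 1, 3 mice per group. Test doses 0–30 mg/kg in 0.9% NaCl; artesunate 0–27 mg/kg in DMSO. Controls received vehicle. Parasitemia counted on day 5 from Giemsa-stained smears, and ED50 taken as the dose giving 50% parasitemia reduction.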

[4] = Selectivity index, ratio of IC50 for human K562 cells to IC50 for antiplasmodial activity against Plasmodium falciparum 3D7 infected in erythrocytes; type: toxicity, cell-based; settings: K562 cells versus Plasmodium falciparum 3D7 in erythrocytes, read-out: Ratio IC50
[5] = system: Plasmodium falciparum; assay: Antiplasmodial activity against chloroquine-resistant Plasmodium falciparum W2 infected in erythrocytes assessed as reduction in [3H]hypoxanthine incorporation preincubated for 48 hrs followed by [3H]hypoxanthine addition and measured after 18 hrs by topcount scintillation counting analysis; type: functional, organism-based; in short: as §1
[6] = system: Plasmodium falciparum; assay: Antiplasmodial activity against chloroquine-resistant Plasmodium falciparum FcM29 infected in erythrocytes assessed as reduction in [3H]hypoxanthine incorporation preincubated for 48 hrs followed by [3H]hypoxanthine addition and measured after 18 hrs by topcount scintillation counting analysis; type: functional, organism-based; in short: as §1
[7] = system: Plasmodium falciparum; assay: Antiplasmodial activity against synchronized ring stage Plasmodium falciparum 3D7 infected in erythrocytes assessed as effect on parasite development by measuring ring stage parasitemia at 2 uM measured immediately by Giemsa/Diff-quick staining based fluorescence microscopic analysis (reference value: 2.1%); type: functional
In short: (§2)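 Tightly synchronized ring-stage culture at 2.5% hematocrit and 1–2% parasitemia, treated or not with 2 μM for 69 h, with drug-containing medium renewed every 24 h. Thin smears taken every 6 h, methanol-fixed and stained with Diff-Quick (pH 7.2). Parasitemia scored by parasite stage, and morphology examined.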

[8] = system: Plasmodium falciparum; assay: Antiplasmodial activity against segmented schizont stage Plasmodium falciparum 3D7 infected in erythrocytes assessed as effect on merozoite DNA content at 2 uM supplemented with fresh medium containing compound every 24 hrs measured at 45 hrs by Hoechst staining based immunofluorescence microscopic analysis; type: functional, organism-based
In short: (§3)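 Tightly synchronized ring-stage culture at 2.5% hematocrit and 1–2% parasitemia, treated or not with 2 μM; drug-containing medium changed every 24 h. At 45 h (segmented schizonts), smears fixed in 4% formaldehyde/PBS, glycine-quenched, Triton X-100-permeabilized and BSA-blocked. Stained with α-mTIP and α-MSP1 antibodies, then secondaries, with Hoechst labelling nuclei.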

[9] = system: Plasmodium berghei; assay: Antiplasmodial activity against Plasmodium berghei ANKA infected in Swiss NMRI mouse assessed as parasitemia at 30 mg/kg, ip administered once daily for 4 days measured on day 11 by Giemsa-staining based assay relative to control; type: functional
In short: (§4)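 Female Swiss NMRI mice infected on day 0 by IV caudal-vein injection of 10⁷ P. berghei ANKA-infected erythrocytes (clone 2.34). Compound given ip in 0.9% NaCl, 100 μL per mouse, 3 mice per group. Either one daily dose for 4 consecutive days from day 1, or a single dose on day 1. Parasitemia counted on Giemsa-stained thin smears and followed for 30 days. Controls received vehicle only.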

[10] = system: Plasmodium falciparum; assay: Antiplasmodial activity against synchronized ring stage Plasmodium falciparum 3D7 infected in erythrocytes assessed as effect on parasite development by measuring late schizont stage parasitemia at 2 uM supplemented with fresh medium containing compound every 24 hrs measured at 42 hrs by Giemsa/Diff-quick staining based fluorescence microscopic analysis (reference value: 1.9%); type: functional; in short: as §2
[11] = system: Plasmodium falciparum; assay: Antiplasmodial activity against synchronized ring stage Plasmodium falciparum 3D7 infected in erythrocytes assessed as effect on parasite development by measuring early schizont stage parasitemia at 2 uM supplemented with fresh medium containing compound every 24 hrs measured at 39 hrs by Giemsa/Diff-quick staining based fluorescence microscopic analysis (reference value: 2.1%); type: functional; in short: as §2
[12] = system: Plasmodium berghei; assay: Antiplasmodial activity against Plasmodium berghei ANKA infected in Swiss NMRI mouse assessed as parasitemia at 30 mg/kg, ip administered once daily for 4 days measured on day 14 by Giemsa-staining based assay relative to control; type: functional; in short: as §4
[13] = system: Plasmodium falciparum; assay: Antiplasmodial activity against synchronized ring stage Plasmodium falciparum 3D7 infected in erythrocytes assessed as effect on parasite development by measuring ring stage parasitemia at 2 uM supplemented with fresh medium containing compound every 24 hrs measured at 69 hrs by Giemsa/Diff-quick staining based fluorescence microscopic analysis (reference value: 11.1%); type: functional; in short: as §2
[14] = system: Plasmodium falciparum; assay: Antiplasmodial activity against synchronized ring stage Plasmodium falciparum 3D7 infected in erythrocytes assessed as effect on parasite development by measuring ring stage parasitemia at 2 uM supplemented with fresh medium containing compound every 24 hrs measured at 48 hrs by Giemsa/Diff-quick staining based fluorescence microscopic analysis (reference value: 9.9%); type: functional; in short: as §2
[15] = system: Plasmodium berghei; assay: Antiplasmodial activity against Plasmodium berghei ANKA infected in Swiss NMRI mouse assessed as reduction in parasitemia at 30 mg/kg, ip administered as single dose by Giemsa-staining based assay relative to control; type: functional; parameters: scale not given: the % may be the effect or the level left; in short: as §4
[16] = system: Plasmodium falciparum; assay: Antiplasmodial activity against synchronized ring stage Plasmodium falciparum 3D7 infected in erythrocytes assessed as effect on parasite development by measuring ring stage parasitemia at 2 uM measured after 24 hrs by Giemsa/Diff-quick staining based fluorescence microscopic analysis (reference value: 2.1%); type: functional; in short: as §2
[17] = system: Plasmodium falciparum; assay: Antiplasmodial activity against synchronized ring stage Plasmodium falciparum 3D7 infected in erythrocytes assessed as effect on parasite development by measuring late schizont stage parasitemia at 2 uM supplemented with fresh medium containing compound every 24 hrs measured at 48 hrs by Giemsa/Diff-quick staining based fluorescence microscopic analysis (reference value: 0.4%); type: functional; in short: as §2
[18] = system: Plasmodium falciparum; assay: Antiplasmodial activity against segmented schizont stage Plasmodium falciparum 3D7 infected in erythrocytes assessed as effect on merozoite development at 2 uM supplemented with fresh medium containing compound every 24 hrs measured at 45 hrs by Hoechst staining based immunofluorescence microscopic analysis; type: functional, organism-based; in short: as §3
[19] = system: Plasmodium berghei; assay: Antiplasmodial activity against Plasmodium berghei ANKA infected in po dosed Swiss NMRI mouse assessed as reduction in parasitemia administered once daily for 4 days measured 24 hrs post-last dose by Giemsa-staining based assay; type: functional
In short: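 Female Swiss NMRI mice infected on day 0 by IV injection of 10⁷ P. berghei ANKA-infected erythrocytes. Oral dosing in water (100 μL, 3 mice per group) at 0, 1, 3, 10 and 30 mg/kg, once daily for 4 days from day 1. Water-only controls. Day-5 parasitemia counted on Giemsa-stained thin smears, and ED50 derived as the dose reducing parasitemia by 50%.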

Compound | IC50 [1] [µM] | IC50 at 24 h [2] [µM] | selectivity ratio [4] | further results
O=c1[nH]cnc2c1ncn2CC[C@@H](O)CP(=O)(O)O | > 1000 | > 1000 | – | –
O=c1[nH]c(=O)c2ncn(CC[C@@H](O)CP(=O)(O)O)c2[nH]1 | 590 | > 1000 | – | –
CCN(CC)CCCC(C)Nc1ccnc2cc(Cl)ccc12 (stereo not drawn) [CHLOROQUINE] | – | 25.3 | – | –
C[C@H]1[C@H](OC(=O)CCC(=O)O)O[C@@H]2O[C@@]3(C)CC[C@H]4[C@H](C)CC[C@@H]1[C@@]24OO3 [ARTESUNATE] | – | – | – | ED50 [3]: 0.1 mg/kg
Nc1ncnc2c1ncn2CC[C@H](O)CP(=O)(O)O | > 1000 | > 1000 | – | –
Nc1nc(O)c2ncn(CC[C@@H](N)CP(=O)(O)O)c2n1 | > 100 | > 1000 | – | –
Nc1nc(O)c2ncn(CCCCP(=O)(O)O)c2n1 | 74 | > 1000 | > 17 | –
O=c1[nH]cnc2c1ncn2CC[C@H](O)CP(=O)(O)O | > 1000 | > 1000 | – | –
Nc1nc(N)c2ncn(CC[C@@H](O)CP(=O)(O)O)c2n1 | 48 | > 1000 | > 21 | –
Nc1nc(N)c2ncn(C[C@@H](O)CP(=O)(O)O)c2n1 | 327 | > 1000 | > 2.6 | –
Nc1nc(N)c2ncn(CC[C@@H](N)CP(=O)(O)O)c2n1 | > 100 | > 1000 | – | –
Nc1nc(N)c2ncn(CC[C@H](N)CP(=O)(O)O)c2n1 | > 100 | > 1000 | – | –
Nc1nc2c(ncn2C[C@H](O)CP(=O)(O)O)c(=O)[nH]1 | 595 | > 1000 | > 1.7 | –
Nc1nc2c(ncn2CC[C@H](O)CP(=O)(O)O)c(=O)[nH]1 | 6.1 | > 1000 | 164 | IC50 [5]: 5.6 µM; IC50 [6]: 4.5 µM
Nc1nc(O)c2ncn(CC[C@H](N)CP(=O)(O)O)c2n1 | > 100 | > 1000 | – | –
Nc1ncnc2c1ncn2C[C@H](O)CP(=O)(O)O | > 1000 | > 1000 | – | –
Nc1nc2c(ncn2CC[C@@H](O)CP(=O)([O-])[O-])c(=O)[nH]1.[Na+].[Na+] | 0.074 | > 1000 | > 1350 | Activity [7]: 2.1%; Activity [8]: inactive; Activity [9]: 6.9 - 16.7%; Activity [10]: 1.7%; Activity [11]: 2.1%; ED50 [3]: 0.56 mg/kg; Activity [12]: 1.7%; Activity [13]: 0%; IC50 [5]: 0.045 µM; Activity [14]: 0.6%; Activity [15]: 95%; Activity [16]: 2.1%; IC50 [6]: 0.03 µM; Activity [17]: 1.3%; Activity [18]: inactive; ED50 [19]: 30 mg/kg
O=c1[nH]c(=O)c2ncn(CC[C@H](O)CP(=O)(O)O)c2[nH]1 | 910 | > 1000 | > 1 | –
Nc1ncnc2c1ncn2C[C@@H](O)CP(=O)(O)O | > 1000 | > 1000 | – | –
Nc1ncc2ncn(CC[C@@H](O)CP(=O)(O)O)c2n1 | 67 | > 1000 | > 16 | –
Nc1ncnc2c1ncn2CC[C@@H](O)CP(=O)(O)O | > 1000 | > 1000 | – | –
Nc1nc(N)c2ncn(CC[C@H](O)CP(=O)(O)O)c2n1 | > 1000 | > 1000 | – | –
Nc1nc(F)nc2c1ncn2CC[C@@H](O)CP(=O)(O)O | 26.3 | > 1000 | > 38 | –
Nc1nc(O)c2ncn(CC/C=C\P(=O)(O)O)c2n1 | > 100 | > 1000 | – | –
Nc1nc2c(ncn2C[C@@H](O)CP(=O)(O)O)c(=O)[nH]1 | > 1000 | > 1000 | – | –
Nc1nc(N)c2ncn(C[C@H](O)CP(=O)(O)O)c2n1 | 510 | > 1000 | > 2 | –

Reference: ChEMBL document CHEMBL4619800, “β-Hydroxy- and β-Aminophosphonate Acyclonucleosides as Potent Inhibitors of Plasmodium falciparum Growth” (J Med Chem, 2020)
